Measured values from different studies.
Protocols differ between the studies behind these lines.
Target: Mitogen-activated protein kinase 9 (MAPK9, Homo sapiens, UniProt P45984)

Compound	observed	technique	concentration	remaining binding
c1cnn2ncc(-c3ccnc(N4CCC45COC5)n3)c2c1	binding		1 µM	44%
c1cncc(-c2cccc(Nc3nccc(NC4CCCCC4)n3)c2)c1	binding	competition with immobilised ligand	10 µM	74%
C[C@H]1CCN(c2nccc(-c3cnn4ncccc34)n2)C1	binding		1 µM	60%
CNC(=O)Nc1ccc2c(c1)[C@@]1(CC2)OC(=O)N(CC(=O)N(Cc2ccc(F)cc2)[C@@H](C)C(F)(F)F)C1=O	cell-free assay	competition with immobilised ligand	1 µM	69%
CCN1CCN(Cc2ccc(C(=O)Nc3ccc(C)c(Oc4ccc5c(c4)CC(=O)N5)c3)cc2C(F)(F)F)CC1	binding	competition with immobilised ligand	1 µM	29%
O=C(NCCCN1CCOCC1)c1ccc(Nc2ncc(Cl)c(-c3ccc(Cl)s3)n2)cc1	binding	competition with immobilised ligand	1 µM	11%
C[C@@H]1CN(c2ccc3ncc(-c4ccc5[nH]nc(C6CC6)c5c4)n3n2)C[C@H](C)O1	binding	competition with immobilised ligand	0.5 µM	50%
CN(C)c1nccc(-c2cnc3ncccn23)n1	binding		1 µM	60%
O=C(NCC1CCOCC1)c1n[nH]cc1NC(=O)c1c(F)cccc1F	binding	competition with immobilised ligand	1 µM	57%
N[C@H]1CCN(c2nccc(-c3cnn4ncccc34)n2)C1	binding		1 µM	100%
COc1ncc2cc3ccccc3nc2c1C#N	cell-free assay	competition with immobilised ligand	5 µM	100%
CN(C)c1ncc(F)c(-c2cnn3ncccc23)n1	binding		1 µM	82%
CCC(=O)N[C@H]1CC[C@@H](C(=O)N(C)c2ccc(-c3nc4ccccc4o3)cc2)C1	cell-free assay	competition with immobilised ligand	1 µM	79%
O=C(c1ccc(Nc2nccc(-c3cc4ccccc4s3)n2)cc1)N1CCC(N2CCCC2)CC1	binding	competition with immobilised ligand	1 µM	33%
CCS(=O)(=O)c1cc2cc(C[C@@](O)(CC(C)(C)c3ccc(F)cc3C(N)=O)C(F)(F)F)[nH]c2cn1	cell-free assay	competition with immobilised ligand	1 µM	84%
O=C(NCCCN1CCOCC1)c1ccc(Nc2nccc(-c3cc4ccccc4s3)n2)cc1	binding	competition with immobilised ligand	1 µM	33%
CC1=C(C#N)C(c2ccc3c(c2)c(NC(=O)c2ccccc2C)nn3C)C(C#N)=C(C)N1	cell-free assay	competition with immobilised ligand	1 µM	73%
COc1ccnn2ncc(-c3ccnc(N(C)C)n3)c12	binding		1 µM	100%
C[C@H](c1ccc(F)cc1)N(Cc1cccc(C(=O)O)c1)C(=O)c1cnc2ccccc2c1	cell-free assay	competition with immobilised ligand	1 µM	81%
CNC(=O)[C@@H]1CC[C@@H](n2c(-c3ccc4cnccc4c3)nc3ccc(C(=O)NCc4cccc(C(N)=O)c4)cc32)C1	binding	competition with immobilised ligand	1 µM	67%
CCOCCn1cc(C(=O)Nc2ccc(-n3nc(-c4cccnc4)cc3C(F)(F)F)cn2)ccc1=O	cell-free assay	competition with immobilised ligand	1 µM	97%
COc1cnc(Nc2cccc(S(N)(=O)=O)c2)nc1N1CCN(c2ccccc2)CC1	binding	competition with immobilised ligand	1 µM	72%
NS(=O)(=O)c1cc(NC(=O)C2(c3ccccc3Cl)CC2)ccc1Oc1cccc(Cl)c1	cell-free assay	competition with immobilised ligand	1 µM	100%
COC(=O)Nc1nc2ccc(C(=O)c3ccccc3)cc2[nH]1	cell-free assay	competition with immobilised ligand	10 µM	9.6%
